This note sets out measurements from the RNAGym collection of RNA variant scans (doi:10.1126/science.aae0568).

Variants at the floor of the assay were thinned out.

First the molecules themselves.
B1: tRNA (parent)
chain: GUUCCGUUGGCGUAAUGGUAACGCGUCUCCCUCCUAAGGAGAAGACUGCGGGUUCGAGUCCCGUACGGAACG

The variants in this data set derive from B1. The data set can be described thus: yeast fitness relative to wild type (ratio to wild type); higher = fitter; tRNA-Arg(CCU), competitive growth, 37 C, YPD. In short, it runs like this: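 Changes in genotype frequencies gave Darwinian fitness relative to wild type. Frequencies were read by 100-nucleotide paired-end sequencing of gene amplicons before and after pooled Saccharomyces cerevisiae strains, carrying tRNA-Arg(CCU) gene variants at the native locus, were competed in YPD at 37°C for 24 hours in six replicates. A genotype was kept only with ≥ 100 starting reads, and estimates < 0.5 were set to 0.5.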
Consider C4G G25A U28C A36C C60U U64A C66U, for which the yeast fitness is at most 0.5. In the case of C4U C22U A42C, the yeast fitness is at most 0.5. Next, C4G C5A U28G: at most 0.5; C4G C11A G17A A20G C27U A43U C49G C60U G68A: at most 0.5; C4G U26A A57G: at most 0.5. Then C4G C5A A21U C34G, with at most 0.5; and C4G G12C C46U, with at most 0.5; and C4U C11U G23C A37U G44A, with at most 0.5. Then C4G U8C A37U A42C C66G, with at most 0.5; and C4G C29A C46A G58A, with 0.525; and C4G U16C G41C C62U, with at most 0.5. As to C4G C5U A37U, the yeast fitness is at most 0.5. Next, C4G G6C U8G G17A U32C: at most 0.5; C4U C5G C29G C31G A37C U54A: at most 0.5; C4G U8G C27G: 0.567. Then C4G G18C C24G C29G, with at most 0.5; and C4G U16A A21C C24G A37U C55U, with at most 0.5; and C4G C11G C55U C61A G68A, with at most 0.5.

Turning to C4U A42C C61G A65U, the yeast fitness turned out to be 0.62.

C4U C11G A20G C34U: the yeast fitness is at most 0.5. Take C4G C24U A42C C46A U54A: the yeast fitness is 0.623. For C4G C24G G58C, the yeast fitness is at most 0.5. Next, C4G A21C C22A C27G C34U G56A G67C: at most 0.5.

With C4U C22G G67U, the yeast fitness was 0.638.

Take C4U C22U C33U: the yeast fitness was determined as 0.565. Then C4U A14G A36C C46G C61G, with 0.544; and C4U C11G C29U, with at most 0.5.

Turning to C4G G12C, the yeast fitness stood at 0.676. Next, C4G C22U C34G A36U G67A: at most 0.5; C4U A21G C49U: 1.01; C4G C61A G67A: 0.553. Then C4G C5G C11A G38A, with at most 0.5. Next, C4G G17A G41C G58A: at most 0.5. On to C4G G48A, for which the yeast fitness turned out to be 0.876. Then C4U C11A A37C G67C, with at most 0.5. Next, C4U A65G: 0.877; C4U A65C: 0.873. Next, C4G C31A C61U: at most 0.5. Consider C4U A15G C22U G44C, for which the yeast fitness was at most 0.5. Then C4G C5U U13A A40C G58A G68C, with at most 0.5. Consider C4U A43G G68C, for which the yeast fitness turned out to be 0.553. Next, C4U A21C C31A G56C: at most 0.5; C4U C5G C29G C31G A37U C66A: at most 0.5. For the variant C4U A15C C30G C49U A69C A70G, the yeast fitness is at most 0.5. Then C4G C29U A43G U53G G63A, with at most 0.5. In the case of C4G G10C C27G A37G G39A, the yeast fitness was at most 0.5. For the variant C4U A20U A40U G52A A69U, the yeast fitness was at most 0.5.

As to C4G C31G G38U, the yeast fitness was at most 0.5. In the case of C4U A21G C46A C62U, the yeast fitness is 0.691. Then C4G C11G C27G A57G U59G, with at most 0.5; and C4G C11U A14U C30G A69U, with at most 0.5.

For C4G G17A C34A A43G, the yeast fitness came to 0.633. C4G G25A G51A: the yeast fitness was at most 0.5. Then C4U C5U C31G A45G, with at most 0.5; and C4U A36U G41C C55U U64C, with 0.587; and C4G A43C C55A A57C, with at most 0.5. Next, C4U A20C C22U U47G G67A A69U: at most 0.5; C4U A36U A45C C61G A70C: 0.852; C4G C22U C30U C33U A45C: at most 0.5. Next, C4G G17A C22A G38A: 0.638.

With C4U A37C G63A, the yeast fitness came to 0.593.

Turning to C4U A42G U47C G58A, the yeast fitness was at most 0.5. Next, C4G C5A C27A C61A: at most 0.5; C4U A40G A43U C55G: 0.584. Next, C4G G9A: 0.916.

For the variant C4U A21G C46A, the yeast fitness came to 0.899. Next, C4U C11U C30G G68C: 0.593; C4G U8C U16A A21C C24G A37U C55U C62U A69U: at most 0.5. Next, C4G A36G G38A A40U: at most 0.5. Then C4G C30G A69C A70G, with at most 0.5; and C4G G12C U35A C49G C66U, with 0.658; and C4G G9A G39A G63A, with at most 0.5.

As for C4G U19C C29A C33G A45C, the yeast fitness was at most 0.5. For the variant C4U C11U C22G C61A, the yeast fitness was at most 0.5. Next, C4U C22A A40C: at most 0.5; C4U A15C C30G G56A A69C A70G: at most 0.5. Next, C4G A21G A45U C49U: at most 0.5; C4G A40U C66G: 0.624. Then C4U A14U C46U, with 0.577. As for C4G G39C A45G A57C A65U C66U, the yeast fitness amounted to 0.796. Next, C4U C11G C29A U54A U59G: at most 0.5; C4G U7G A20G A65U: at most 0.5; C4U A36U A40C A65C: at most 0.5. For the variant C4G G25A C66A, the yeast fitness was at most 0.5. For C4G U7G G12C A20U A70U, the yeast fitness is at most 0.5. Next, C4G A45U: 0.91. Then C4U A21G C46A G68U, with 0.574; and C4U A15U U16A G23C A57U A69U, with at most 0.5; and C4G A36G, with 0.939. Then C4G C30A A45U C55U, with at most 0.5; and C4G C11G C55U C61A G67A, with at most 0.5. In the case of C4U A57U, the yeast fitness came to 0.635.

Consider C4G C24G, for which the yeast fitness was 0.617.

Turning to C4G C24U C33G A65U C66U A69C, the yeast fitness was determined as 0.584. Consider C4G G17C C22A C27G C33U C49G, for which the yeast fitness was at most 0.5. Next, C4G C34U U35G A57G: at most 0.5; C4U A40U G68U: 0.708; C4U A36C C61A: 0.705. Next, C4G U13G U16A: at most 0.5; C4G U13G U16C: 0.566. Then C4G G10C C34U C46G, with at most 0.5; and C4U A20C C55A, with 0.721. With C4U C11U G67A A69C, the yeast fitness was at most 0.5. Then C4G U7G C31U, with 0.56. Then C4G A65U G68U, with 1.11; and C4G G9A C22U C46G G56C, with at most 0.5; and C4G C22G C24U G41A, with at most 0.5. Turning to C4U C11U C33U C62A, the yeast fitness was at most 0.5. Next, C4U A15C A65U A69U: at most 0.5.

For C4U A14G, the yeast fitness was found to be 0.856.

For C4G G10A C30G A43G A57U, the yeast fitness was at most 0.5. Regarding C4U C11A A37C C66A, the yeast fitness is 0.535. For the variant C4G C11U A14U G23A C62A, the yeast fitness was at most 0.5. Next, C4G G23C: 0.587; C4G G6C G25A C29A C31A C33G G41C: at most 0.5; C4G C30A G50U C66U: at most 0.5. For C4G G9C G41A, the yeast fitness was at most 0.5. Then C4G U16C C29G A36U A70G, with at most 0.5; and C4U A21G C46A U54C, with 0.791; and C4G G6A C11U C61U, with at most 0.5. With C4G A37G A43G A69U, the yeast fitness was at most 0.5. Next, C4G G12A C24U A70C: at most 0.5; C4U C5G C31G G50C: at most 0.5; C4G U8C C31G C33G G58C C60U A70C: at most 0.5.

Turning to C4G C5U A43G, the yeast fitness was at most 0.5. Then C4U A45C G51A, with 0.501. Next, C4U A36G C61U: 0.73.

For the variant C4G G12U A14C C49G A57U C61G, the yeast fitness is at most 0.5. Next, C4U C5G A40G G51C U59A C61A A69U: at most 0.5. For C4G C11A A14U C22A C24G, the yeast fitness is at most 0.5. Next, C4G C31U: 1.12; C4G C60U C61G: at most 0.5; C4G A43C: 0.853. Next, C4G C22A: 0.767. Then C4G C49U C62U, with 0.653; and C4G U13A U54A, with at most 0.5.

For C4U C11U A15G C34U U54C C55U, the yeast fitness worked out at 0.501. Then C4U A14G A36C C46G C62U, with at most 0.5; and C4G C11G G50A, with at most 0.5. Take C4G G51U: the yeast fitness turned out to be 0.654. Next, C4G G17A G56C C60G C66U: at most 0.5; C4G A21G U32A: 0.672. Next, C4U C11U C24A U47G: 0.557.

C4G U8C G48C: the yeast fitness turned out to be 0.568. Then C4G C60G, with 0.615; and C4G G12U A14C C49U, with at most 0.5. On to C4G U59C, for which the yeast fitness is 0.771. On to C4G G25C C46U G50A, for which the yeast fitness is 0.636. In the case of C4G C29A, the yeast fitness turned out to be 0.757. Then C4U A57U C61U, with 0.605; and C4G A21G C31G C33G, with at most 0.5; and C4G G10C C31U U53A, with at most 0.5.

Take C4G C29G A37G: the yeast fitness is 0.598. Then C4G C31A C33G G51C G52A C60G, with at most 0.5; and C4U A36U A40C, with 0.64. Take C4G A40G C55U: the yeast fitness is at most 0.5. Then C4G C11G C33G U47A, with at most 0.5. Next, C4U C22G A36C C62G A70C: at most 0.5. Then C4G U7C C33G G52A, with 0.652; and C4G C24U U59C, with at most 0.5. In the case of C4G A40U A42C A57C, the yeast fitness is at most 0.5. For C4U A20G C61A, the yeast fitness stood at 0.512. Then C4G C24U A45C, with 0.6. Next, C4G G51C U64A: at most 0.5; C4G U26A U32C: 0.565. As to C4G U7A U19C A20C C55A G68C, the yeast fitness is at most 0.5. Then C4U C11U U26G U28C A37G G41A C49G, with at most 0.5.
